Read-outs that look alike come from different tables or passages of the source.
T1: purified human cathepsin H (Homo sapiens, UniProt P09668)
T1 sequence (P09668 98-335): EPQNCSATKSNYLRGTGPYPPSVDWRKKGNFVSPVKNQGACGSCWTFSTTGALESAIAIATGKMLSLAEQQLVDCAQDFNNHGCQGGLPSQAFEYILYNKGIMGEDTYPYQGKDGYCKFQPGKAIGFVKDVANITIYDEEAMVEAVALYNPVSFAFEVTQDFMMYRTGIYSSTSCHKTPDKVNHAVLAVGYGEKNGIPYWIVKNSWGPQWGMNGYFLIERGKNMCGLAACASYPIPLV

B1: sialoL: salivary cystatin (cysteine protease inhibitor) from the tick Ixodes scapularis, recombinant from E. coli (protein)
chain: TGVFGGYSERANHQANPEFLNLAHYATSTWSAQQPGKTHFDTVAEVVKVETQVVAGTNYRLTLKVAESTCELTSTYNKDTCLPKADAAHRTCTTVVFENLQGDKSVSPFECEAA
B2: sialoL2: salivary cystatin (cysteine protease inhibitor) from the tick Ixodes scapularis, recombinant from E. coli (protein)
chain: MELALRGGYRERSNQDDPEYLELAHYATSTWSAQQPGKTHFDTVVEVLKVETQTVAGTNYRLTLKVAESTCELTSTYNKDTCQANANAAQRTCTTVIYRNLQGEKSISSFECAAA

Assays:
[1] = target: T1, purified human cathepsin H; assay: Inhibition of cathepsin H, fluorogenic substrate assay; type: biochemical
[2] = target: purified bovine cathepsin B (Bos taurus, UniProt P07688); assay: Inhibition of cathepsin B, fluorogenic substrate assay; type: biochemical
Procedure, shortened: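 Pre-incubated 10 min at room temperature with increasing inhibitor concentrations, then Z-Leu-Arg-AMC added (0.25 mM final) at 30°C. Linear hydrolysis rate read for 20 min (ex 365/em 450 nm). Triplicates, mean ± SEM. IC50 from activity loss.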

Row | Molecule | inhibition of cathepsin H (in words) [1] | inhibition of cathepsin B (in words) [2] | inhibition of cathepsin H (in words) ([1]; listed as sialostatin L2)
1 | B1 | no inhibition | no inhibition | –
2 | B2 | – | no inhibition | no detectable inhibition

Source: article PMC2909360 (Molecular microbiology, 2010)
